# Results: paper PMC5350499 (International Journal for Parasitology: Drugs and Drug …, 2017)
# Where two headings read alike, the source gives them in different places.
# Tests used:
# β-hematin formation = test: β-Hematin formation assay; type: biochemical; conditions: 100 μM; for %Inhibition of β-hematin formation: average of two separate experiments
# In short: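 Compound added with water, acetone and Nonidet P-40, then hematin-DMSO suspension; incubated 6 h at 37 °C with shaking. β-Hematin measured by pyridine ferrochrome method: 5% v/v final pyridine (from water/20% acetone/HEPES/50% pyridine solution), 10 min under the same conditions, absorbance at 405 nm. Chloroquine and 8-hydroxyquinoline run as references.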
# [1] = system: P. falciparum HB3 (chloroquine-sensitive); test: Image-based merozoite egress and invasion assay; type: cell-based, Plasmodium falciparum; conditions: for parasite phenotype in sample micrographs: 1 μM at 42 hpi for 24 h (Fig. 4 legend); for effect on merozoite egress and invasion: exposed at 42 hpi (schizont stage) for 24 h, 10 μM per method
# In short: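 Sorbitol-synchronized HB3 at 1.5% hematocrit and 5% parasitemia, exposed at 42 hpi for 24 h alongside GlcNAc, E-64 and artemisinin references. Stained with WGA-Alexa Fluor 488 and Mitotracker Red CMXRos (1 nM each, 37 °C, 20 min), then fixed in 4% paraformaldehyde with DAPI. Five fields per well imaged at 405/488/635 nm (40× objective) with automated detection of parasitized erythrocytes.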
# [2] = system: HepG2 human hepatocyte cells; test: MTS cytotoxicity assay; type: cell-based; conditions: for EC50: Homo sapiens
# In short: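 HepG2 seeded at 2500 cells/well in 384-well plates with compound dilutions, 48 h at 37 °C, 5% CO2. MTS reagent added for a further 3 h; absorbance read at 490 nm. EC50 from 3 independent experiments, each in triplicate (±SD).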
# [3] = system: P. falciparum 3D7 (chloroquine-sensitive); test: SYBR green I-based parasite viability assay, 3D7 strain; type: cell-based; conditions: Plasmodium falciparum, 3D7, 72 h
# In short: (§1)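 Parasites grown in human A+ erythrocytes in RPMI 1640 (25 mM HEPES pH 7.4, 26 mM NaHCO3, 2% dextrose, hypoxanthine, gentamycin, 0.5% Albumax II), 37 °C, 5% CO2. Compound DMSO dilutions (<0.125% DMSO) at 1% parasitemia, 2% hematocrit; chloroquine baseline. After 72 h: frozen at −80 °C, thawed, lysed with saponin/Triton/EDTA buffer containing 0.01% SYBR Green I, 30 min dark at 37 °C; fluorescence read at 485/530 nm. EC50 from 3 experiments × 3 replicates (±SD).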
# [4] = system: P. falciparum Dd2 (chloroquine-resistant); test: SYBR green I-based parasite viability assay, Dd2 strain; type: cell-based, Plasmodium falciparum; conditions: for EC50: Plasmodium falciparum, DD2, 72 h
# In short: as §1
# P. falciparum Dd2 [5] = test: Stage specificity, YOYO-1 flow cytometry of synchronized cultures; type: cell-based, Plasmodium falciparum; conditions: treated at ring stage (6 hpi), 5× EC50; monitored every 12 h
# In short: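 Aliquots taken every 12 h over 48 h. Samples fixed in 0.04% glutaraldehyde/PBS, permeabilized with 0.25% Triton X-100, RNase-treated and stained with YOYO-1. Flow cytometry at 488 nm excitation with a 530/30 filter; DNA content plotted against cell count.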
# P. falciparum = test: Parasitemia after treatment at late schizont/segmenter stage; type: cell-based, Plasmodium falciparum; conditions: 5× EC50, 24 h; compared to control cultures
# P. falciparum Dd2 [6] = test: Stage specificity, Giemsa-stained thin smears of synchronized cultures; type: cell-based, Plasmodium falciparum
# Microsomal stability = type: in vitro ADME; conditions: mouse, liver microsomes
# [7] = Aqueous solubility at pH 7.4, UV-visible absorption based method; type: physicochemical; conditions: aqueous solution at pH 7.4, pH 7.4, aqueous buffer
# P. berghei ANKA = test: Peters' four-day test, murine malaria model; type: in vivo, Plasmodium berghei in balb/c mice; conditions: 100 mg/kg twice daily oral
# [8] = system: P. berghei ANKA expressing luciferase; test: Elimination of existing infection, luciferase IVIS imaging; type: in vivo, Plasmodium berghei in Swiss Webster mice; conditions: 100 mg/kg once daily oral, started 72 h post-infection; Swiss Webster mice
# In short: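 Swiss Webster mice infected with 10^4 luciferase-expressing P. berghei ANKA on day 0 and grouped at 72 h (n = 5/group). Oral gavage once daily for 5 days: test compound 100 mg/kg, chloroquine 40 mg/kg, or vehicle (2% methylcellulose, 0.5% Tween80). On day 7, D-luciferin 150 mg/kg injected; signal detected and quantified by IVIS.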
# [9] = HepG2, 48 h, read-out: HepG2 EC50
structure (smiles),measurement,setting,value
Oc1cccc2cccnc12 [8-Hydroxyquinoline],%Inhibition of β-hematin formation,β-hematin formation,6 ± 0.42%
CC(=O)N[C@@H]1[C@@H](O)[C@H](O)[C@@H](CO)O[C@H]1O [N-acetylglucosamine],parasite phenotype in sample micrographs,[1],accumulation of extracellular merozoites
same,effect on merozoite egress and invasion,[1],blocks invasion
COc1ccc2nc(/C=C/c3ccccc3)cc(NCCCN3CCOCC3)c2c1 [Compound 13],EC50,[2]; [9],18000 ± 40 nM
same,EC50,[3]; read-out: 3D7 EC50,373 ± 30 nM
same,EC50,[4]; read-out: Dd2 EC50,303 ± 40 nM
COc1ccc2nc(/C=C/c3ccc([N+](=O)[O-])cc3)cc(NCCCN3CCOCC3)c2c1 [Compound 17],EC50,[2]; [9],15700 ± 70 nM
same,EC50,[3]; read-out: 3D7 EC50,193 ± 50 nM
same,EC50,[4]; read-out: Dd2 EC50,123 ± 50 nM
"CC(C)C[C@H](NC(=O)[C@H]1O[C@@H]1C(=O)O)C(=O)NCCCCN=C(N)N (relative stereo) [Compound E-64, L-trans-epoxysuccinyl-leucylamido-(4-guanidino)butane]",effect on merozoite egress and invasion,[1],completely blocks egress
COc1ccc2nc(/C=C/c3ccccc3)cc(NCCCN(C)C)c2c1 [Compound 8],EC50,[2]; [9],19900 ± 40 nM
same,EC50,[3]; read-out: 3D7 EC50,302 ± 10 nM
same,EC50,[4]; read-out: Dd2 EC50,323 ± 40 nM
COC(=O)c1ccc(/C=C/c2cc(NCCCN3CCOCC3)c3cc(OC)ccc3n2)cc1 [Compound 16],EC50,[2]; [9],12800 ± 20 nM
same,EC50,[3]; read-out: 3D7 EC50,322 ± 40 nM
same,EC50,[4]; read-out: Dd2 EC50,471 ± 80 nM
"C[C@@H]1CC[C@H]2[C@@H](C)C(=O)O[C@@H]3O[C@@]4(C)CC[C@@H]1[C@]32OO4 [artemisinin, reference compound]",intraerythrocytic maturation by flow cytometry,P. falciparum Dd2 [5],maturation is blocked
same,effect on merozoite egress and invasion,[1],no effect on invasion
same,culture parasitemia after exposure at 42 hpi,P. falciparum,does not cause similar marked reduction
"CCN(CC)CCCC(C)Nc1cc(/C=C/c2ccc([N+](=O)[O-])cc2)nc2ccc(OC)cc12 (stereo not shown) [UCF 501, 4-Nitro styrylquinoline (NSQ)]",intraerythrocytic maturation by flow cytometry,P. falciparum Dd2 [5],maturation is blocked
same,ring-infected erythrocytes after exposure at 42 hpi,"P. falciparum Dd2 [6]; 5× EC50, compared to untreated controls",scarcely seen
same,blocking merozoite egress,"P. falciparum Dd2 [6]; 5× EC50, treated at 42 hpi",inactive
same,time to phenotypically observable developmental changes,"P. falciparum Dd2 [6]; after treatment, all stages of the intraerythrocytic lifecycle",≤ 12 h
same,selectivity,[2]; HepG2 EC50 versus Dd2 EC50,192
same,EC50,"[2]; HepG2, 48 h, read-out: EC50 HepG2",12920 ± 70 nM
same,EC50,"[2]; HepG2, read-out: EC50 in HepG2 cells",12900 nM
same,remaining at 1 h,Microsomal stability,47.8%
same,half-life,"Microsomal stability; Microsomal stability t1/2, mouse liver microsomes",56.2 min
same,solubility,[7],290 µg/mL
same,"inhibition of β-hematin formation, in words",β-hematin formation,totally inactive
same,%Inhibition of β-hematin formation,β-hematin formation,0 ± 0.07%
same,EC50,[3]; read-out: EC50 3D7,119 ± 3 nM
same,parasite phenotype in sample micrographs,[1],accumulation of extracellular merozoites
same,effect on merozoite egress and invasion,[1],blocks invasion
same,culture parasitemia after exposure at 42 hpi,P. falciparum,significant reduction
same,mice cured of malaria infection,"P. berghei ANKA; 4 days, Balb/c mice, no infection up to day 30",4/5
same,"parasitemia in the one animal not cured, day 22",P. berghei ANKA; day 22,0.2%
same,"parasitemia in the one animal not cured, day 27","P. berghei ANKA; day 27, euthanized",40%
same,"luciferase expressing parasite burden, delayed treatment",[8],almost cleared
same,EC50,[4]; read-out: EC50 Dd2,67 ± 8 nM
COC(=O)c1ccc(/C=C/c2cc(NCCCN(C)C)c3cc(OC)ccc3n2)cc1 [Compound 11],EC50,[2]; [9],14900 ± 30 nM
same,EC50,[3]; read-out: 3D7 EC50,294 ± 60 nM
same,EC50,[4]; read-out: Dd2 EC50,138 ± 60 nM
"CCN(CC)CCCC(C)Nc1ccnc2cc(Cl)ccc12 (stereo not shown) [Chloroquine, reference compound]",EC50,[2]; [9],> 20000 nM
same,"inhibition of β-hematin formation, in words",β-hematin formation,complete inhibition
same,%Inhibition of β-hematin formation,β-hematin formation,100 ± 1.78%
same,EC50,[3]; read-out: 3D7 EC50,11 ± 2 nM
same,EC50 fold higher in Dd2 compared to 3D7,[4]; Dd2 versus 3D7,15 fold
same,EC50,[4]; read-out: Dd2 EC50,172 nM
COc1ccc2nc(/C=C/c3ccc([N+](=O)[O-])cc3)cc(NCCCN(C)C)c2c1 [Compound 12],EC50,[2]; [9],15300 ± 50 nM
same,EC50,[3]; read-out: 3D7 EC50,197 ± 20 nM
same,EC50,[4]; read-out: Dd2 EC50,57 ± 30 nM
COc1ccc2nc(/C=C/c3ccc(C(F)(F)F)cc3)cc(NCCCN(C)C)c2c1 [Compound 10],EC50,[2]; [9],> 20000 nM
same,EC50,[3]; read-out: 3D7 EC50,605 ± 40 nM
same,EC50,[4]; read-out: Dd2 EC50,726 ± 40 nM
COc1ccc2nc(/C=C/c3ccc(C(F)(F)F)cc3)cc(NCCCN3CCOCC3)c2c1 [Compound 15],EC50,[2]; [9],> 20000 nM
same,EC50,[3]; read-out: 3D7 EC50,599 ± 30 nM
same,EC50,[4]; read-out: Dd2 EC50,735 ± 60 nM
COc1ccc2nc(/C=C/c3ccc(F)cc3)cc(NCCCN3CCOCC3)c2c1 [Compound 14],EC50,[2]; [9],13600 ± 50 nM
same,EC50,[3]; read-out: 3D7 EC50,310 ± 20 nM
same,EC50,[4]; read-out: Dd2 EC50,208 ± 40 nM
COc1ccc2nc(/C=C/c3ccc(F)cc3)cc(NCCCN(C)C)c2c1 [Compound 9],EC50,[2]; [9],12600 ± 10 nM
same,EC50,[3]; read-out: 3D7 EC50,299 ± 40 nM
same,EC50,[4]; read-out: Dd2 EC50,137 ± 50 nM
